Measured values taken from publication PMC8867396 (Nature, 2021).
pKi: −log10 of the molar value. Like-named read-outs stand apart in the source and are kept apart here.

Legend:
[1] = Pharmacokinetics in male CD-1 mice, plasma and brain; assay type: in vivo; conditions: 10 mg/kg subcutaneous
SNI mice = experiment: Spared nerve injury; assay type: in vivo; conditions: for anti-allodynic effect, mechanical thresholds versus vehicle: systemic (subcutaneous) administration to SNI mice
Summary of the method: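 Spared nerve injury under isoflurane: two sciatic branches ligated and transected, sural nerve intact; mice tested 7–14 days later. Test compound (10, 20 or 30 mg/kg) or vehicle (saline, cyclodextrin, kolliphor) given subcutaneously, random assignment. Hindpaw von Frey thresholds by up-down method at 1, 24, 48 h. Thresholds normalized to each mouse's post-SNI baseline; n = 5–10; ANOVA with Dunnett's test.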

human σ2 receptor = human σ2 receptor (Homo sapiens, UniProt Q5BJF2); experiment: Competition binding of [3H]-DTG in Expi293 membranes expressing σ2 receptor; conditions: for pKi: read-out: σ2 Ki (affinity); for Selectivity (σ1/σ2): ratio of σ1 Ki to σ2 Ki; for Ki: read-out: Ki (nM) σ2, competition with 10 nM [3H]-DTG
Summary of the method: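 σ2-expressing Expi293 membranes were made by osmotic lysis (20 mM HEPES pH 7.5, 2 mM MgCl2), spun at 20,000 × g, and kept in 50 mM Tris pH 8.0 at −80 °C. Assay buffer: 50 mM Tris pH 8.0, 0.1% BSA, 10 nM [3H]-DTG and graded competitor; 37 °C, 90 min. 10 μM haloperidol set nonspecific binding. Filtration, scintillation counting; Ki by Cheng-Prusoff using measured probe Kd.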

[2] = system: σ2 mutants (His21, Gln77); experiment: Competition binding in σ2 receptor mutants disrupting water coordination; design: species or system human
Summary of the method: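 Expi293 membranes carrying wild-type or mutant σ2 (lysed osmotically in 20 mM HEPES pH 7.5, 2 mM MgCl2; pellet at 20,000 × g), in 50 mM Tris pH 8.0, 0.1% BSA, with 10 nM [3H]-DTG and graded competitor. Incubated 37 °C, 90 min, shaking. Filtered on PEI-soaked glass fibre, scintillation counted. Nonspecific binding with 10 μM haloperidol. Ki by Cheng-Prusoff; three technical replicates, mean ± SEM.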

mice = experiment: Rotarod; assay type: in vivo; conditions: 1 hour or 24 hours post-injection; Z1665845742 10 mg/kg, Z4857158944 20 mg/kg, Z4446724338 10 mg/kg
σ1 receptor = σ1 receptor (Homo sapiens, UniProt Q99720); experiment: Competition binding versus σ1 receptor; conditions: read-out: Ki (nM) σ1
σ1 receptor, sequence (Q99720 whole entry, species assumed): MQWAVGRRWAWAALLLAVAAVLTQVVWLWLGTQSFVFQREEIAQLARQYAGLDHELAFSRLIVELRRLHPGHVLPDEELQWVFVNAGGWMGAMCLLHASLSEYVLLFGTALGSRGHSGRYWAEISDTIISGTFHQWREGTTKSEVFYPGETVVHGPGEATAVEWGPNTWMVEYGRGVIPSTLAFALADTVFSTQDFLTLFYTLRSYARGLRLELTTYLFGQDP

human σ2 receptor, sequence (Q5BJF2 whole entry): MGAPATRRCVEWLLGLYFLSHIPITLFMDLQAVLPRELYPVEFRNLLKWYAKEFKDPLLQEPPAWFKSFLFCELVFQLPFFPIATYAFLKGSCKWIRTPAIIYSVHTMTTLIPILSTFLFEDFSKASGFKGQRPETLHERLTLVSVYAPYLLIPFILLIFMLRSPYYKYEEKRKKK

SMILES	Selectivity (σ1/σ2) (human σ2 receptor)	Ki (human σ2 receptor) [nM]	Ki (σ1 receptor) [nM]	also measured
COc1cccc2c1CCCC2CCCN1CCN(C2CCCCC2)CC1 (stereo not shown) [PB28, reference compound]				AUC0→t (AUClast) ([1]; brain): 229000 ng·min/mL (g); AUC0→∞ (AUCinf_obs) ([1]; brain): 240000 ng·min/mL (g); Cmax ([1]; brain): 948 ng/mL (g); Kel (Lambda_z) ([1]; brain): 0.00706 min⁻¹; T1/2 (HL_Lambda_z) ([1]; brain): 1.64 h; Tmax ([1]; brain): 1 h; AUC0→t (AUClast) ([1]; plasma): 8640 ng·min/mL (g); AUC0→∞ (AUCinf_obs) ([1]; plasma): 45900 ng·min/mL (g); Cmax ([1]; plasma): 42 ng/mL (g); Kel (Lambda_z) ([1]; plasma): 0.000937 min⁻¹; T1/2 (HL_Lambda_z) ([1]; plasma): 12.3 h; Tmax ([1]; plasma): 1 h; mice in which anti-allodynic effects were observed (SNI mice; systemic injection, 30 mg/kg): 60%
CCCN1CCC=C(c2cc(-c3ccc(C)cc3)no2)C1 [PD-144418]				anti-allodynic effect, mechanical thresholds versus vehicle (SNI mice): anti-allodynia; anti-allodynia 24 or 48 hours post-injection (SNI mice; tested at 1, 24 and 48 hours after dosing): not sustained
c1ccc(CCCN2CCC(c3nnc4ccccn34)CC2)cc1 [Z163048780]				pKi (human σ2 receptor): < 5.00
C1=C(c2c[nH]c3ccccc23)CCN(CCCc2ccccc2)C1 [Z295861754]				decrease in σ2 affinity (human σ2 receptor; versus parent Z1241145220): 8 fold
C1=C(c2c[nH]c3ncccc23)CCN(CCCc2ccccc2)C1 [Z1241145220]				pKi (human σ2 receptor): 8.43; reduction of affinity on mutation ([2]; Gln77 mutant versus wild-type σ2): about 10 fold; reduction of affinity on mutation ([2]; His21 mutant versus wild-type σ2): about 10 fold
OC(CCc1ccccc1)CN1CCC(c2nnc3ccccn23)CC1 (stereo not shown) [Z1665798906]				σ2 activity in words (human σ2 receptor): σ2 inactive
OC(CCc1ccccc1)CN1CC=C(c2c[nH]c3ncccc23)CC1 (stereo not shown) [Z1665845742]				selectivity for σ2 over σ1 (human σ2 receptor): 47 fold; pKi (human σ2 receptor): 8.30; AUC0→t (AUClast) ([1]; brain): 436000 ng·min/mL (g); AUC0→∞ (AUCinf_obs) ([1]; brain): 509000 ng·min/mL (g); Cmax ([1]; brain): 3150 ng/mL (g); Kel (Lambda_z) ([1]; brain): 0.000928 min⁻¹; T1/2 (HL_Lambda_z) ([1]; brain): 12.4 h; Tmax ([1]; brain): 0.333 h; AUC0→t (AUClast) ([1]; plasma): 99000 ng·min/mL (g); AUC0→∞ (AUCinf_obs) ([1]; plasma): 112000 ng·min/mL (g); Cmax ([1]; plasma): 968 ng/mL (g); Kel (Lambda_z) ([1]; plasma): 0.00374 min⁻¹; T1/2 (HL_Lambda_z) ([1]; plasma): 3.08 h; Tmax ([1]; plasma): 0.333 h; anti-allodynic effect, mechanical thresholds versus vehicle (SNI mice): anti-allodynic; sedation or motor impairment on the rotarod (mice): No sedation or motor impairment
N/C(=N\Cc1ccc(F)cc1Br)NCC1CCC1 [ZINC000170908795]	4.9	6.7	32.7	
Cc1ccc([C@H]2CCN(CC3(O)CCC3)C2)c(C)c1 [ZINC000348332392]	0.1	33.7	2.9	
C[C@@H](c1ccccc1)[C@@H](O)CN1CCC(c2c[nH]c3ncccc23)CC1 [ZINC000450573233]	30	4.3	128	
C[C@@H](C(=O)N(C)Cc1cccc(F)c1)N1CC=C(c2c[nH]c3ncccc23)CC1 [ZINC000533478938]	43	34.5	1470	
Cc1ccc(CCC2CCN(C(=O)CN3C[C@@H]4CC[C@@H](O)[C@H]4C3)CC2)cc1 [ZINC000544117725]	1.6	10	16.2	
CC1CCC(O)(CN2CC(Cc3ccc(F)c(F)c3)C2)CC1 (stereo not shown) [ZINC000548355486]	2	2.4	4.9	
Cc1ccc(CC2CN(CC3(O)CCSCC3)C2)cc1 [ZINC000656714762]	0.1	67.8	4.6	
CC(C)(NCc1ccc2c(c1)OCCO2)[C@H](O)c1ccccc1 [ZINC000895657866]	46	21.4	990	
O[C@@]1(CNCc2cccc3c2OCC3)CCc2ccccc21 [ZINC000921927365]	18	67.3	1190	
CC(C)CCO[C@@H]1CCN(C[C@H]2CC3(CCCCC3)CO2)C1 [ZINC001196519317]	5.6	2.4	13.4	
Fc1c(CN2CCN(C[C@@H]3CCCO3)CC2)ccc(Br)c1Cl [ZINC001237901728]	0.1	27	1.6	
O[C@@H](COCc1ccccc1F)CN1CC(Cc2ccccc2C(F)(F)F)C1 [ZINC001254761628]	11.3	4.7	53	
CC[C@@H](CO)N1CCC(CCc2ccc(F)cc2F)CC1 [ZINC001460312963]	0.3	5.2	1.7	
